Bioassay records deposited in PubChem BioAssay by Sanford-Burnham Center for Chemical Genomics.
APJ agonist = agonists of human apelin receptor APJ, primary screen, CHO-K1 cells, PathHunter beta-arrestin, luminescence. P35414. 0% DMSO wells, 100% apelin. activation, % at 20 µM. 0.11% of 330,000 active;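 active = activation more than six SD over the plate average, tested at 20 µM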;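 note: 0% = DMSO alone and 100% = apelin-13 at 10 nM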
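Assay system: CHO-K1 cells stably expressing ProLink-tagged human APJ and arrestin–beta-gal acceptor. Compound dosing: 20 µM single point, 1% DMSO. Times: 16-18 h seeding, 90 min dark compound exposure, 60 min detection. Detection: beta-gal luminescence. Evaluation: APJ–arrestin association signal. Controls: negative DMSO alone, positive Apelin-13 at 10 nM.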
APJ antagonist = antagonists of human apelin receptor APJ, primary screen, CHO-K1 cells, beta-arrestin complementation, luminescence | P35414 | 0.32% of 330,000 active | inhibition, % at 20 µM | AID 2521, 2010;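 active = inhibition above about 40% at 20 µM, limit read from the data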;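 note: cells challenged with 10 nM apelin-13 agonist together with compound; plate controls were apelin-13 plus DMSO wells for no effect and DMSO wells lacking apelin-13 for full effect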
CCR6 antag = CCR6 receptor antagonists, primary screen, cell-based, CHO-K1, luminescence, beta-arrestin, uHTS; C-C chemokine receptor type 6 (Homo sapiens), P51684; CHO-K1 CCR6 PathHunter beta-arrestin, CCL20-stimulated; inhibition, % at 20 µM; 0.49% of 340,000 active; AID 493098, 2011;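 active = compounds whose inhibition of the agonist-driven luminescence signal at 20 µM reaches about 50%, limit read from the data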;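 note: cells stimulated with CCL20 at 14 nM final; plate controls were DMSO with CCL20 for no effect and DMSO without agonist for full effect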
CXCR6 block = CXCR6 receptor inhibitors, primary screen, cell-based, beta-arrestin, luminescence, CHO-K1 PathHunter, 1536-well; C-X-C chemokine receptor type 6 (Homo sapiens), O00574; inhibition, % at 20 µM; 0.36% of 360,000 active; in the data active = inhibition above about 34%, passing the limit was not always enough;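 note: antagonist mode with CXCL16 agonist at 10 nM final; 0% = 10 nM CXCL16 with DMSO and 100% = unstimulated wells without agonist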
EBI2 block = EBI2 receptor antagonists, beta-arrestin recruitment, primary screen, cell-based, luminescence, 7a,25-OHC stimulation, uHTS; G-protein coupled receptor 183 (Homo sapiens), P32249; 7a,25-OHC stimulated; inhibition, % at 5 µM; 0.81% of 360,000 active; AID 651636, 2012; in the data active = inhibition above about 38%;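 note: enzyme fragment complementation signal reports receptor beta-arrestin coupling in cells; 0% = agonist plus DMSO wells and 100% = wells without agonist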
Target sequence (P32249 whole entry, looked up, the tested form may be a part): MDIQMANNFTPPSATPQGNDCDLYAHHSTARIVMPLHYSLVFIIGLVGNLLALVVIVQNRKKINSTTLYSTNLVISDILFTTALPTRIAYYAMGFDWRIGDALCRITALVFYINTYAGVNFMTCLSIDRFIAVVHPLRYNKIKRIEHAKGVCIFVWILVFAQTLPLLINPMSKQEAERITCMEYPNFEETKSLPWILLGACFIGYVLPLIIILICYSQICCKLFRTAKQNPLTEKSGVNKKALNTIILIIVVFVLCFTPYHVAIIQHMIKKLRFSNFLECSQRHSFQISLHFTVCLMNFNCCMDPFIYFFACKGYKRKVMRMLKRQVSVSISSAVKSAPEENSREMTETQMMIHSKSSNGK
EBI2 conf = EBI2 antagonist hit retest, beta-arrestin, confirmation, cell-based, single concentration, luminescence, 7a,25-OHC stimulation. shares compounds with EBI2 block. 7a,25-OHC antagonism. inhibition, % at 5 µM. 29% of 2,400 active;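 active = inhibition of at least 50%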
EBI2 agonist = EBI2 agonist activity of antagonist hits, confirmation, counter-screen for EBI2 antagonist project, cell-based, single concentration, agonist mode, luminescence; activation, % at 5 µM; EBI2-expressing cells, 60 min; 0% vehicle, 100% 7α,25-dihydroxycholesterol control; 2,400 tested, under 10 active; shares compounds with EBI2 block;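 active = activation of at least 50%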
bGal cs = E. coli beta-galactosidase enzyme inhibition, confirmation, counter-screen for EBI2 antagonist project, biochemical, luminescence, single concentration | inhibition, % at 5 µM | 1% of 2,400 active | AID 652176, 2013 | shares compounds with EBI2 block | purified beta-galactosidase, luminescent Galacton Star, 15 min;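 active = replicate-average signal at least 3 plate SD below neutral wells, shown as high inhibition, flagging enzyme-inhibiting false positives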;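 note: 0% = DMSO wells with enzyme and 100% = wells lacking enzyme; higher means stronger loss of beta-gal luminescence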
The depositor's hits bear a star; . = no result given. The list is not random: actives were taken first. Their share in the collection is about 1.5%.

SMILES | APJ agonist | APJ antagonist | CCR6 antag | CXCR6 block | EBI2 block | EBI2 conf | EBI2 agonist | bGal cs
CCC(=O)NCCc1c[nH]c2ccccc12 | -1 | 6 | 17 | -8 | -6 | . | . | .
Cc1cc(S(=O)(=O)N2CCCCC2)ccc1OCC(=O)N1CCOCC1 | 4 | -6 | 3 | 1 | -8 | . | . | .
COc1ccc(-c2nc3c(c(=O)[nH]c(=O)n3Cc3ccccc3)n2Cc2ccccc2)cc1 | -4 | -2 | 8 | 3 | 45* | 10 | 2 | -7
Cc1cccc(N(C)c2ncnc3onc(-c4ccc(F)cc4)c23)c1C | 2 | -49 | 9 | -6 | 63* | 27 | -2 | -7
CCCCN(C)C(=O)c1sc(=O)n(Cc2ccc(Cl)c(Cl)c2)c1C | . | . | . | -1 | 5 | . | . | .
COc1cccc(/C=C/C(=O)N2CCN(S(=O)(=O)c3ccccc3)CC2)c1OC | -4 | 6 | 8 | 1 | 45* | 20 | 0 | 3
CCn1c(SCC(=O)NC2CCCC2)nc2c(c1=O)SCC2 | . | . | . | 7 | -5 | . | . | .
O=C(/C=C/c1ccco1)N1CCN(S(=O)(=O)c2ccccc2)CC1 | -3 | -6 | 3 | 6 | 9 | . | . | .
COc1ccc(CCC(=O)N2CCN(S(=O)(=O)c3cccc(Cl)c3)CC2)cc1 | -4 | 13 | 12 | -2 | 72* | 47 | 0 | -17
CCOc1ccc(C(=O)COc2ccc(NC(C)=O)cc2)cc1 | -1 | -5 | 12 | 0 | 3 | . | . | .
Cc1cc(C(=O)O/N=C(\N)c2ccncc2)ccc1[N+](=O)[O-] | 16 | -39 | 4 | -15 | -19 | . | . | .
O=C(/C=C1\C(=O)Nc2ccccc21)/C=C1\C(=O)Nc2ccccc21 | . | . | 38 | 20 | 41* | 37 | -1 | -19
O=C(Cc1ccc(F)cc1)NCCc1ccc(F)cc1 | -5 | 12 | 14 | -3 | 7 | . | . | .
CC1=C(C(=O)N(C(C)C)C(C)C)CC(CC(=O)NCCN2CCOCC2)C(=O)N1CCC1=CCCCC1 (stereo not given) | . | . | . | 0 | -5 | . | . | .
COc1ccc(-n2nnnc2C(c2cccc3ccccc23)N2CCN(C/C=C/c3ccccc3)CC2)cc1 (stereo not given) | . | . | . | 13 | 63* | 32 | 1 | 2
CCOC(=O)C1=C(O)/C(=C/c2cc(OC)c(OC)c(OC)c2)SC1=Nc1ccc(OC)cc1 | 1 | 13 | -14 | 0 | 62* | 55* | -2 | -12
O=C(c1cc2ccccc2o1)N1CCN(S(=O)(=O)c2ccc(F)c(F)c2F)CC1 | -3 | -9 | 1 | 8 | 89* | 71* | 1 | 3
COC(=O)C1(C(=O)OC)C[C@H](c2ccc(OC)cc2)N(Cc2ccccc2OC)[C@@H]1c1cccs1 | . | . | . | . | 30 | . | . | .
COc1ccc(CNC(=O)N2CCN(S(=O)(=O)c3ccc(C)cc3C)CC2)cc1 | 0 | -11 | 21 | -4 | 63* | 39 | -1 | -17
O=C(Nc1cccnc1)/C(N=Nc1c(Cl)cccc1Cl)=C(\O)c1ccccc1 | -3 | 15 | 9 | 9 | 51* | 35 | 4 | 4
Cc1cccc(-c2ccc([N+](=O)[O-])cc2CN2CCN(c3ncc(Cc4ccccc4)cn3)CC2)c1 | . | . | . | . | 3 | . | . | .
COc1ccc(C(=O)c2[nH]c(N)c(C(=O)NCCc3c[nH]c4ccccc34)c2-c2c(F)cccc2Cl)cc1 | . | . | . | 7 | 29 | . | . | .
C(=C\c1ccccc1)/CN1CCN(C(c2cccs2)c2nnnn2-c2ccc3c(c2)OCCO3)CC1 (stereo not given) | . | . | . | 8 | 72* | 30 | 0 | -17
Cc1c(C(=O)NCc2ccccc2C(F)(F)F)sc(=O)n1Cc1ccccc1C#N | . | . | . | 4 | -4 | . | . | .
CCN1C(=O)/C(=C/c2nc3ccccc3c(=O)n2-c2ccccc2)c2ccccc21 | -4 | 9 | -9 | 12 | 45* | 51* | 2 | -1
